Results as given in ChEMBL document CHEMBL4346653, “A2B Adenosine Receptor Antagonists with Picomolar Potency” (J Med Chem, 2019).
Converted amounts (≈) assume the structure as drawn.

Key:
[1] = Semi-thermodynamic solubility of the compound at 200 uM after 24 hrs by LC/MS-based shake-flask method; assay type: physicochemical; details: read-out: Therm_solubility
[2] = target: T1, Adenosine receptor A3 (Rattus norvegicus, UniProt P28647); assay: Binding affinity to rat A3 adenosine receptor
T1 sequence (P28647 whole entry): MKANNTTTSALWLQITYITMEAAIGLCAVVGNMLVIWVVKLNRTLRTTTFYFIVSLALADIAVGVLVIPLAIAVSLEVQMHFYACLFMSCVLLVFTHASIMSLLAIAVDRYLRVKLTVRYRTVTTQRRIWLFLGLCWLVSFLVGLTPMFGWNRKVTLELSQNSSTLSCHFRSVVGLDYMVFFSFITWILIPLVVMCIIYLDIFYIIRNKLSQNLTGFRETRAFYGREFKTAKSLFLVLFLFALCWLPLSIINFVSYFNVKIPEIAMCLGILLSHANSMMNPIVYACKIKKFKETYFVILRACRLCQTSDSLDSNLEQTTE

[3] = target: T2, Adenosine receptor A3 (Mus musculus, UniProt Q61618); assay: Displacement of [3H]NECA from recombinant mouse A3 adenosine receptor expressed in CHO cell membranes measured after 180 mins by liquid scintillation counting method
T2 sequence (Q61618 whole entry): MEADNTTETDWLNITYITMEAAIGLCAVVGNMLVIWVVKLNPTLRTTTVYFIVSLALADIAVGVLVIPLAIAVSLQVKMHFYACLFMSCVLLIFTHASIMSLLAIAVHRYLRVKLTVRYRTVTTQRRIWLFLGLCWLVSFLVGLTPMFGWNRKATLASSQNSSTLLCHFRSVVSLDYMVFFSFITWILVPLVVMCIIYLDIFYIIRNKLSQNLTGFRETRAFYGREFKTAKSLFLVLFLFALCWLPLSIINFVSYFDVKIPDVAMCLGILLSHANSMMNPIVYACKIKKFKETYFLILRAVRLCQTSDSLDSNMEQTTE

[4] = target: Adenosine receptor A2a (Mus musculus, UniProt Q60613); assay: Displacement of [3H]MSX-2 from recombinant mouse A2A adenosine receptor expressed in CHO cell membranes measured after 60 mins by liquid scintillation counting method
Chain of Adenosine receptor A2a (Mus musculus, UniProt Q60613) (Q60613 whole entry): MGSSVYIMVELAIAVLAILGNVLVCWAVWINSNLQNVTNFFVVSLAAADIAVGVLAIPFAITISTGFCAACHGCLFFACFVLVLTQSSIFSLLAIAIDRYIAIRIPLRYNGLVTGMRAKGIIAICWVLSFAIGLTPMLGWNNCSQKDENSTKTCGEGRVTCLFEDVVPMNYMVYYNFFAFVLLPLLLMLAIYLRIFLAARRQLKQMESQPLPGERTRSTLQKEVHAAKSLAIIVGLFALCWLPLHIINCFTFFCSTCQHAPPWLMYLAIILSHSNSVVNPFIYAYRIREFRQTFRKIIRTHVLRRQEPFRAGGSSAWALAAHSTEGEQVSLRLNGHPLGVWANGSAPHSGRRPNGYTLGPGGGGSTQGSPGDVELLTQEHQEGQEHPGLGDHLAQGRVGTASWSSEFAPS

[5] = target: T3, Adenosine receptor A2b (Mus musculus, UniProt Q60614); assay: Displacement of [3H]PSB-603 from recombinant mouse A2B adenosine receptor expressed in CHO cell membranes measured after 75 mins by liquid scintillation counting method
T3 sequence (Q60614 whole entry): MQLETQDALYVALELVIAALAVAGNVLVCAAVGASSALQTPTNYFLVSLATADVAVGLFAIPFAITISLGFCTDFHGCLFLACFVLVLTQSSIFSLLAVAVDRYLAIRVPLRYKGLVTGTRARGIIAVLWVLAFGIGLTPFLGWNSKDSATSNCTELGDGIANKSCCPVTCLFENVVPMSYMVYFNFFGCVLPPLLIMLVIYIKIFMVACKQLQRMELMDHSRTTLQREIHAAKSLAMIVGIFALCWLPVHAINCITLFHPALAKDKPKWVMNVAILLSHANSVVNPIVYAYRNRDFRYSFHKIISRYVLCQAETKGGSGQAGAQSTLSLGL

[6] = target: T4, Adenosine receptor A1 (Mus musculus, UniProt Q60612); assay: Displacement of [3H]CCPA from recombinant mouse A1 adenosine receptor expressed in CHO cell membranes measured after 60 mins by liquid scintillation counting method
T4 sequence (Q60612 whole entry): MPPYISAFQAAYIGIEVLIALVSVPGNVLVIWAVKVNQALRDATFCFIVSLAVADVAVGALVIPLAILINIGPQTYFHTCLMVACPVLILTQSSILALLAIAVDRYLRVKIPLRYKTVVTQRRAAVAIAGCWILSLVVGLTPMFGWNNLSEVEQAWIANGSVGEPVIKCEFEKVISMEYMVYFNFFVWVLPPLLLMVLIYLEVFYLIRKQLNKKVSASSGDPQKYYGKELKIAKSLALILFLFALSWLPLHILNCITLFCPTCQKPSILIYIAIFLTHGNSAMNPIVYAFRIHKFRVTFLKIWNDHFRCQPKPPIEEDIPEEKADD

[7] = target: T4, Adenosine receptor A1; assay: Displacement of [3H]DPCPX from recombinant mouse A1 adenosine receptor expressed in CHO cell membranes measured after 60 mins by liquid scintillation counting method
[8] = target: T5, Adenosine receptor A2a (Homo sapiens, UniProt P29274); assay: Displacement of [3H]MSX-2 from recombinant human A2A adenosine receptor expressed in CHO cell membranes measured after 60 mins by liquid scintillation counting method
T5 sequence (P29274 whole entry): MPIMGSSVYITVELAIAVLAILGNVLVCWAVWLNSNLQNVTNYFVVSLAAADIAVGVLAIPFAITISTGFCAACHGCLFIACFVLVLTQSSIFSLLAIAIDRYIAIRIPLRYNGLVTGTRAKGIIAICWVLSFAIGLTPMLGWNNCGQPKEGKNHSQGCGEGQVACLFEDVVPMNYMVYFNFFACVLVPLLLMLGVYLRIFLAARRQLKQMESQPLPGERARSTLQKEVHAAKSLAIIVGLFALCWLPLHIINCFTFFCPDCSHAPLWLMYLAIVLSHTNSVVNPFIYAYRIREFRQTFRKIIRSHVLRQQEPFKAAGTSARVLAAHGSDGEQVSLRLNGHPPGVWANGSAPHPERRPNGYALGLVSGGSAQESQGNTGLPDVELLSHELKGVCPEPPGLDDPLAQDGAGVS
How it was run: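 Human A2A receptor binding against [3H]MSX-2, n = 3. Ki values (± SEM, nM) come from concentration-inhibition curves. Some Ki values are marked as derived from an extrapolated curve.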

[9] = target: T6, Adenosine receptor A2b (Rattus norvegicus, UniProt P29276); assay: Displacement of [3H]PSB-603 from recombinant rat A2B adenosine receptor expressed in CHO cell membranes measured after 75 mins by liquid scintillation counting method
T6 sequence (P29276 whole entry): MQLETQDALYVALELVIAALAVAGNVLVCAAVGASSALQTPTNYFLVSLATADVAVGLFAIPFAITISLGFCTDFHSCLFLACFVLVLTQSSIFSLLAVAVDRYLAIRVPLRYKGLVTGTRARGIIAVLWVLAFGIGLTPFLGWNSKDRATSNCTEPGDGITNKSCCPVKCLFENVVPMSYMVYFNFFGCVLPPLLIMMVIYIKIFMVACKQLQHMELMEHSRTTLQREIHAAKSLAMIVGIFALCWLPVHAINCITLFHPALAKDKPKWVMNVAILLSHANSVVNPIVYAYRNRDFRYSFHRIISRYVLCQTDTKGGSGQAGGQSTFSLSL

[10] = target: T7, Adenosine receptor A2b (Homo sapiens, UniProt P29275); assay: Displacement of [3H]DPCPX from recombinant human A2B adenosine receptor expressed in HEK293 cell membranes measured after 60 mins by topcount scintillation counting method
T7 sequence (P29275 whole entry): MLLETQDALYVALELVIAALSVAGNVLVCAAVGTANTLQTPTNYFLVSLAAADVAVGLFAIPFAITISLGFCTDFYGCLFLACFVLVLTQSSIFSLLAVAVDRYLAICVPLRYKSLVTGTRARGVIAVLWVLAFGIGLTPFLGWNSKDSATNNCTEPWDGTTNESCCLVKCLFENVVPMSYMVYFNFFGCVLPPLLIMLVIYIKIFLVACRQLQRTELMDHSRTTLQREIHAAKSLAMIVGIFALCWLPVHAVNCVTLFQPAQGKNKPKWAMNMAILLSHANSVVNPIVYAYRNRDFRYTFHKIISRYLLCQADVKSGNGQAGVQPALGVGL

[11] = target: T8, Adenosine receptor A1 (Homo sapiens, UniProt P30542); assay: Displacement of [3H]DPCPX from recombinant human A1 adenosine receptor expressed in CHO cell membranes measured after 120 mins by topcount scintillation counting method
T8 sequence (P30542 whole entry): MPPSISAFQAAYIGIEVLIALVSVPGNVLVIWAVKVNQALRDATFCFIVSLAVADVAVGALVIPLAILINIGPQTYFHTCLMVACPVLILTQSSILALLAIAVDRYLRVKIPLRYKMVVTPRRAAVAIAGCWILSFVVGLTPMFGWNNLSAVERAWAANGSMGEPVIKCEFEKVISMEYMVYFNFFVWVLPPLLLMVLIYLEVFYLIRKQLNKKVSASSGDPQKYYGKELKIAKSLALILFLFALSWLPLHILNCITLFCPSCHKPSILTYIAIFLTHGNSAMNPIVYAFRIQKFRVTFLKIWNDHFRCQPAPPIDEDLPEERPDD

[12] = target: T5, Adenosine receptor A2a; assay: Displacement of [3H]ZM241385 from recombinant human A2A adenosine receptor expressed in CHO cell membranes measured after 60 mins by topcount scintillation counting method
[13] = target: T9, Adenosine receptor A3 (Homo sapiens, UniProt P0DMS8); assay: Displacement of [3H]MRE3008-F20 from recombinant human A3 adenosine receptor expressed in CHO cell membranes measured after 120 mins by topcount scintillation counting method
T9 sequence (P0DMS8 whole entry): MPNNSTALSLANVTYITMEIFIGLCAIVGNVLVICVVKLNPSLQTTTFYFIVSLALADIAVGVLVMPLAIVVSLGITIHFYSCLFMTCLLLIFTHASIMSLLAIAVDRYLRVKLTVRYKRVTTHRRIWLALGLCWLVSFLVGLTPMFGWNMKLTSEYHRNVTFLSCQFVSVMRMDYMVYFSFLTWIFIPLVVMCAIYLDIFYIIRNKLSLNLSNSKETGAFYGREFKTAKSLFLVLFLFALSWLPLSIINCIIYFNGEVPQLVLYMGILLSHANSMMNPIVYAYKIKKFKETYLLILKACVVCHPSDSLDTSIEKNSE

CCCn1c(=O)[nH]c2nc(-c3ccc(S(=O)(=O)N4CCN(Cc5ccc(Cl)cc5)CC4)cc3)[nH]c2c1=O
solubility thermodynamic at 24 h, 200 µM [1]: 3.2 µM (≈ 1.74 µg/mL)

CCCn1c(=O)[nH]c2nc(-c3ccc(S(=O)(=O)N4CCN(c5ccc(Cl)cc5)CC4)cc3)[nH]c2c1=O
solubility thermodynamic at 24 h, 200 µM [1]: 3.2 µM (≈ 1.69 µg/mL)

CCCn1c(=O)c2[nH]c(-c3ccc(OCC(=O)Nc4ccc(C#N)cc4)cc3)nc2n(CCC)c1=O
Ki [2]: > 10000 nM
Ki [3]: > 10000 nM
Ki [4]: > 10000 nM
Ki [5]: 3.12 nM
Ki [6]: 1.45 nM

CCCn1c(=O)[nH]c2nc(-c3ccc(S(=O)(=O)O)cc3)[nH]c2c1=O
Ki [2]: > 10000 nM
Ki [3]: > 10000 nM
Ki [4]: > 10000 nM
Ki [5]: 1940 nM
Ki [7]: 591 nM
Ki [8]: 3790 nM
Ki [9]: 3140 nM

O=C(Nc1nc2nn(CCCc3ccccc3)cc2c2nc(-c3ccco3)nn12)c1cccc2ccccc12
Ki [10]: 20 nM
Ki [11]: 1100 nM
Ki [12]: 800 nM
Ki [13]: 300 nM
